Data published in ChEMBL document CHEMBL1154674, “Synthesis and evaluation of three 18F-labeled aminophenylbenzothiazoles as amyloid imaging agents” (J Med Chem, 2009).

Columns and labels:
Assay type in all cases: ADME, organism-based
Lung [1] = assay: Biodistribution in NMRI mouse lung at 3.7 MBq/mL, iv after 60 mins by gamma counting; settings: in vivo, 1 h
Method in brief: (§1)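 Male NMRI mice (30-40 g) under isoflurane (1.5-2.5% in oxygen) got 0.1 mL of HPLC-purified tracer diluted with 0.9% NaCl to 3.7 MBq/mL (ethanol ≤10%) via tail vein. Mice were decapitated at 2 or 60 min p.i., and organs, blood and urine were weighed and γ-counted. Values are background-corrected %ID or %ID/g, with blood mass taken as 7% of body mass.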

Cerebellum [2] = assay: Biodistribution in NMRI mouse cerebellum at 3.7 MBq/mL, iv after 60 mins by gamma counting; settings: in vivo, 1 h; method in brief: as §1
[3] = Biodistribution in NMRI mouse urine at 3.7 MBq/mL, iv after 60 mins by gamma counting; settings: in vivo, 1 h; method in brief: as §1
[4] = Biodistribution in NMRI mouse spleen/pancreas at 3.7 MBq/mL, iv after 2 mins by gamma counting; settings: in vivo; method in brief: as §1
Heart [5] = assay: Drug level in NMRI mouse heart assessed as standard uptake value at 3.7 MBq/mL, iv after 2 mins by gamma counting; settings: in vivo
Method in brief: (§2)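 Male NMRI mice (30-40 g) were anaesthetised with isoflurane. Each received 0.1 mL of HPLC-purified tracer, diluted in 0.9% NaCl to 3.7 MBq/mL (ethanol ≤10%), via a tail vein. Mice were decapitated at 2 or 60 min. Organs were dissected, weighed and γ-counted with background correction. SUV = (organ cpm/organ weight)/(total recovered counts/body weight). Blood mass was taken as 7% of body mass.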

Lung [6] = assay: Drug level in NMRI mouse lung assessed as standard uptake value at 3.7 MBq/mL, iv after 60 mins by gamma counting; settings: in vivo, 1 h; method in brief: as §2
Kidney [7] = assay: Biodistribution in NMRI mouse kidney at 3.7 MBq/mL, iv after 2 mins by gamma counting; settings: in vivo; method in brief: as §1
Kidney [8] = assay: Drug level in NMRI mouse kidney assessed as standard uptake value at 3.7 MBq/mL, iv after 2 mins by gamma counting; settings: in vivo; method in brief: as §2
[9] = Biodistribution in NMRI mouse spleen/pancreas assessed per gram of tissue at 3.7 MBq/mL, iv after 2 mins by gamma counting; settings: in vivo; method in brief: as §1
Heart [10] = assay: Drug level in NMRI mouse heart assessed as standard uptake value at 3.7 MBq/mL, iv after 60 mins by gamma counting; settings: in vivo, 1 h; method in brief: as §2
Cerebellum [11] = assay: Drug level in NMRI mouse cerebellum assessed as standard uptake value at 3.7 MBq/mL, iv after 2 mins by gamma counting; settings: in vivo; method in brief: as §2
Heart [12] = assay: Biodistribution in NMRI mouse heart assessed per gram of tissue at 3.7 MBq/mL, iv after 2 mins by gamma counting; settings: in vivo; method in brief: as §1
Intestine [13] = assay: Biodistribution in NMRI mouse intestine at 3.7 MBq/mL, iv after 2 mins by gamma counting; settings: in vivo; method in brief: as §1
Kidney [14] = assay: Biodistribution in NMRI mouse kidney assessed per gram of tissue at 3.7 MBq/mL, iv after 2 mins by gamma counting; settings: in vivo; method in brief: as §1
Kidney [15] = assay: Drug level in NMRI mouse kidney assessed as standard uptake value at 3.7 MBq/mL, iv after 60 mins by gamma counting; settings: in vivo, 1 h; method in brief: as §2
Stomach [16] = assay: Biodistribution in NMRI mouse stomach at 3.7 MBq/mL, iv after 2 mins by gamma counting; settings: in vivo; method in brief: as §1
[17] = Drug level in NMRI mouse spleen/pancreas assessed as standard uptake value at 3.7 MBq/mL, iv after 2 mins by gamma counting; settings: in vivo; method in brief: as §2
Cerebellum [18] = assay: Biodistribution in NMRI mouse cerebellum assessed per gram of tissue at 3.7 MBq/mL, iv after 60 mins by gamma counting; settings: in vivo, 1 h; method in brief: as §1
Blood [19] = assay: Drug level in NMRI mouse blood assessed as standard uptake value at 3.7 MBq/mL, iv after 2 mins by gamma counting; settings: in vivo; method in brief: as §2
[20] = Biodistribution in NMRI mouse spleen/pancreas at 3.7 MBq/mL, iv after 60 mins by gamma counting; settings: in vivo, 1 h; method in brief: as §1
[21] = Biodistribution in NMRI mouse cerebrum at 3.7 MBq/mL, iv after 2 mins by gamma counting; settings: in vivo; method in brief: as §1
[22] = Biodistribution in NMRI mouse cerebrum at 3.7 MBq/mL, iv after 60 mins by gamma counting; settings: in vivo, 1 h; method in brief: as §1
Blood [23] = assay: Biodistribution in NMRI mouse blood assessed per gram of tissue at 3.7 MBq/mL, iv after 60 mins by gamma counting; settings: in vivo, 1 h; method in brief: as §1
Liver [24] = assay: Biodistribution in NMRI mouse liver assessed per gram of tissue at 3.7 MBq/mL, iv after 2 mins by gamma counting; settings: in vivo
Lung [25] = assay: Biodistribution in NMRI mouse lung assessed per gram of tissue at 3.7 MBq/mL, iv after 2 mins by gamma counting; settings: in vivo; method in brief: as §1
[26] = Biodistribution in NMRI mouse spleen/pancreas assessed per gram of tissue at 3.7 MBq/mL, iv after 60 mins by gamma counting; settings: in vivo, 1 h; method in brief: as §1
Cerebellum [27] = assay: Biodistribution in NMRI mouse cerebellum assessed per gram of tissue at 3.7 MBq/mL, iv after 2 mins by gamma counting; settings: in vivo; method in brief: as §1
Heart [28] = assay: Biodistribution in NMRI mouse heart assessed per gram of tissue at 3.7 MBq/mL, iv after 60 mins by gamma counting; settings: in vivo, 1 h; method in brief: as §1
Liver [29] = assay: Biodistribution in NMRI mouse liver assessed per gram of tissue at 3.7 MBq/mL, iv after 60 mins by gamma counting; settings: in vivo, 1 h; method in brief: as §1
Kidney [30] = assay: Biodistribution in NMRI mouse kidney at 3.7 MBq/mL, iv after 60 mins by gamma counting; settings: in vivo, 1 h; method in brief: as §1
[31] = Biodistribution in NMRI mouse cerebrum assessed per gram of tissue at 3.7 MBq/mL, iv after 2 mins by gamma counting; settings: in vivo; method in brief: as §1
Lung [32] = assay: Biodistribution in NMRI mouse lung at 3.7 MBq/mL, iv after 2 mins by gamma counting; settings: in vivo; method in brief: as §1
Liver [33] = assay: Biodistribution in NMRI mouse liver at 3.7 MBq/mL, iv after 60 mins by gamma counting; settings: in vivo, 1 h; method in brief: as §1
[34] = Drug level in NMRI mouse cerebrum assessed as standard uptake value at 3.7 MBq/mL, iv after 60 mins by gamma counting; settings: in vivo, 1 h; method in brief: as §2
[35] = Drug level in NMRI mouse spleen/pancreas assessed as standard uptake value at 3.7 MBq/mL, iv after 60 mins by gamma counting; settings: in vivo, 1 h; method in brief: as §2
Heart [36] = assay: Biodistribution in NMRI mouse heart at 3.7 MBq/mL, iv after 60 mins by gamma counting; settings: in vivo, 1 h; method in brief: as §1
Liver [37] = assay: Drug level in NMRI mouse liver assessed as standard uptake value at 3.7 MBq/mL, iv after 2 mins by gamma counting; settings: in vivo; method in brief: as §2
Stomach [38] = assay: Biodistribution in NMRI mouse stomach at 3.7 MBq/mL, iv after 60 mins by gamma counting; settings: in vivo, 1 h; method in brief: as §1
Heart [39] = assay: Biodistribution in NMRI mouse heart at 3.7 MBq/mL, iv after 2 mins by gamma counting; settings: in vivo; method in brief: as §1
Lung [40] = assay: Biodistribution in NMRI mouse lung assessed per gram of tissue at 3.7 MBq/mL, iv after 60 mins by gamma counting; settings: in vivo, 1 h; method in brief: as §1
Cerebellum [41] = assay: Drug level in NMRI mouse cerebellum assessed as standard uptake value at 3.7 MBq/mL, iv after 60 mins by gamma counting; settings: in vivo, 1 h; method in brief: as §2
Lung [42] = assay: Drug level in NMRI mouse lung assessed as standard uptake value at 3.7 MBq/mL, iv after 2 mins by gamma counting; settings: in vivo; method in brief: as §2
Blood [43] = assay: Biodistribution in NMRI mouse blood assessed per gram of tissue at 3.7 MBq/mL, iv after 2 mins by gamma counting; settings: in vivo; method in brief: as §1
Blood [44] = assay: Biodistribution in NMRI mouse blood at 3.7 MBq/mL, iv after 2 mins by gamma counting; settings: in vivo; method in brief: as §1
Blood [45] = assay: Drug level in NMRI mouse blood assessed as standard uptake value at 3.7 MBq/mL, iv after 60 mins by gamma counting; settings: in vivo, 1 h; method in brief: as §2
Blood [46] = assay: Biodistribution in NMRI mouse blood at 3.7 MBq/mL, iv after 60 mins by gamma counting; settings: in vivo, 1 h; method in brief: as §1
Cerebellum [47] = assay: Biodistribution in NMRI mouse cerebellum at 3.7 MBq/mL, iv after 2 mins by gamma counting; settings: in vivo; method in brief: as §1
[48] = Biodistribution in NMRI mouse cerebrum assessed per gram of tissue at 3.7 MBq/mL, iv after 60 mins by gamma counting; settings: in vivo, 1 h; method in brief: as §1
[49] = Biodistribution in NMRI mouse urine at 3.7 MBq/mL, iv after 2 mins by gamma counting; settings: in vivo; method in brief: as §1
Liver [50] = assay: Drug level in NMRI mouse liver assessed as standard uptake value at 3.7 MBq/mL, iv after 60 mins by gamma counting; settings: in vivo, 1 h; method in brief: as §2
Intestine [51] = assay: Biodistribution in NMRI mouse intestine at 3.7 MBq/mL, iv after 60 mins by gamma counting; settings: in vivo, 1 h; method in brief: as §1
[52] = Drug level in NMRI mouse cerebrum assessed as standard uptake value at 3.7 MBq/mL, iv after 2 mins by gamma counting; settings: in vivo; method in brief: as §2
Liver [53] = assay: Biodistribution in NMRI mouse liver at 3.7 MBq/mL, iv after 2 mins by gamma counting; settings: in vivo; method in brief: as §1
Kidney [54] = assay: Biodistribution in NMRI mouse kidney assessed per gram of tissue at 3.7 MBq/mL, iv after 60 mins by gamma counting; settings: in vivo, 1 h; method in brief: as §1

Drug uptake (Lung [1]): 0.3% | Drug uptake (Cerebellum [2]): 0.04% | Drug uptake [3]: 3.3% | Drug uptake [4]: 1.3% | SUV (Heart [5]): 2 | SUV (Lung [6]): 0.5 | Drug uptake (Kidney [7]): 5.8% | SUV (Kidney [8]): 3.4 | Drug uptake [9]: 4% | SUV (Heart [10]): 0.2 | SUV (Cerebellum [11]): 2.21 | Drug uptake (Heart [12]): 5.4% | Drug uptake (Intestine [13]): 8.9% | Drug uptake (Kidney [14]): 9.3% | SUV (Kidney [15]): 1.4 | Drug uptake (Stomach [16]): 1.3% | SUV [17]: 1.5 | Drug uptake (Cerebellum [18]): 0.39% | SUV (Blood [19]): 0.8 | Drug uptake [20]: 0.1% | Drug uptake [21]: 1.62% | Drug uptake [22]: 0.07% | Drug uptake (Blood [23]): 1.1% | Drug uptake (Liver [24]): 12% | Drug uptake (Lung [25]): 14.4% | Drug uptake [26]: 0.4% | Drug uptake (Cerebellum [27]): 5.99% | Drug uptake (Heart [28]): 0.5% | Drug uptake (Liver [29]): 24.6% | Drug uptake (Kidney [30]): 2.3% | Drug uptake [31]: 5.33% | Drug uptake (Lung [32]): 3.6% | Drug uptake (Liver [33]): 51.8% | SUV [34]: 0.1 | SUV [35]: 0.2 | Drug uptake (Heart [36]): 0.1% | SUV (Liver [37]): 4.5 | Drug uptake (Stomach [38]): 1.1% | Drug uptake (Heart [39]): 0.9% | Drug uptake (Lung [40]): 1.3% | SUV (Cerebellum [41]): 0.15 | SUV (Lung [42]): 5.3 | Drug uptake (Blood [43]): 2.2% | Drug uptake (Blood [44]): 5.7% | SUV (Blood [45]): 0.4 | Drug uptake (Blood [46]): 2.8% | Drug uptake (Cerebellum [47]): 0.42% | Drug uptake [48]: 0.27% | Drug uptake [49]: 0.2% | SUV (Liver [50]): 9.2 | Drug uptake (Intestine [51]): 19.3% | SUV [52]: 1.97 | Drug uptake (Liver [53]): 24.8% | Drug uptake (Kidney [54]): 3.6%
Compound: Cc1ccc2nc(-c3ccc([18F])cc3)sc2c1
